Series [1] is described as follows: Selectivity ratio of IC50 for HDAC1/2 in human HeLa cell nuclear extract to IC50 for N-terminal GST-tagged recombinant HDAC6 (unknown origin). The format is cell-based. The method, boiled down: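 HDAC6 leg: 1 nM GST-HDAC6 with 8 μM Ac-Arg-Gly-Lys(Ac)-AMC. Nuclear-extract leg: 30 μg/mL HeLa nuclear extract (mainly HDAC1/2) with 20 μM of the same substrate in 50 mM Tris-Cl, 137 mM NaCl, 2.7 mM KCl, 1 mM MgCl2, pH 8.0.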

Series [2] concerns the target T1, Protein deacetylase HDAC6 (Homo sapiens, UniProt Q9UBN7).
T1 sequence (Q9UBN7 whole entry): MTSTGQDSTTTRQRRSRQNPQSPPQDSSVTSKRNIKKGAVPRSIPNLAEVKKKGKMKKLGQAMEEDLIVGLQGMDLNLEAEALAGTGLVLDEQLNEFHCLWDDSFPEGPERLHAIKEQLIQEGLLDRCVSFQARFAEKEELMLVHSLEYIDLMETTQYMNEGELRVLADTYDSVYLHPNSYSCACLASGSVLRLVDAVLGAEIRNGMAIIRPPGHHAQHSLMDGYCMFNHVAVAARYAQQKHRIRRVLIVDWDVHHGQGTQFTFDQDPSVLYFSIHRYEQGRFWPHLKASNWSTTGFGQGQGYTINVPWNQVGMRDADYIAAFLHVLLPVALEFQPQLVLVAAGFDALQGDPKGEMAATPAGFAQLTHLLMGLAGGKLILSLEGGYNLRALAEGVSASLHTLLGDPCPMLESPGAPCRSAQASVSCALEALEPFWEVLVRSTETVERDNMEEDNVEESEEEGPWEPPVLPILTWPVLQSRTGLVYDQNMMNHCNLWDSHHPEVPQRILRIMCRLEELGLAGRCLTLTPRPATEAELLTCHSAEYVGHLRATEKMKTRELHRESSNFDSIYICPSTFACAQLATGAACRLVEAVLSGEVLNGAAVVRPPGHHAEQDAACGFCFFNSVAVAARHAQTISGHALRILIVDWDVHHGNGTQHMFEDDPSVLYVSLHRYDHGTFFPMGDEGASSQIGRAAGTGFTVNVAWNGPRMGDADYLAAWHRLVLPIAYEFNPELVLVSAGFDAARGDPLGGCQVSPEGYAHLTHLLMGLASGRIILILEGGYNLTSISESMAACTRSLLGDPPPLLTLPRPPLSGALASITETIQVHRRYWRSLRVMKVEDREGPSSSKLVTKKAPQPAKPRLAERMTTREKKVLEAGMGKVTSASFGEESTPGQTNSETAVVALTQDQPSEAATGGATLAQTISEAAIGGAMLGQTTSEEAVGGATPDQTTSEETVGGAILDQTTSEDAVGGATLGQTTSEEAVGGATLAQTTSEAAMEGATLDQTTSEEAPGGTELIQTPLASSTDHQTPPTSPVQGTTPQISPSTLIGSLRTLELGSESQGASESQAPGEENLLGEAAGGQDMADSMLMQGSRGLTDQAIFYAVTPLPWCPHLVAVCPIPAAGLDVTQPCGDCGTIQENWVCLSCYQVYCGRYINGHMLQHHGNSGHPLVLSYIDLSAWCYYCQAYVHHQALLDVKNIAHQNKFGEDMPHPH
The series can be described thus: Inhibition of N-terminal GST-tagged recombinant HDAC6 (unknown origin) assessed as deacetylation of Ac-Arg-Gly-Lys (Ac) after 1 hr by fluorescence plate reader analysis in presence of trypsin.

The next series is filed under the species Homo sapiens. The series can be described thus: Selectivity ratio of IC50 for full length C-terminal His6x-tagged recombinant human HDAC8 to IC50 for N-terminal GST-tagged recombinant HDAC6 (unknown origin).
Series [3] can be described thus: Kinetic solubility of the compound in potassium phosphate buffer at pH 6.8 by turbidometric analysis. The following applies: read-out: Kinetic_solubility. The format is physicochemical.
Series [4] deals with T1, Protein deacetylase HDAC6. The series is described as follows: Inhibition of HDAC6 in human HeLa cells using acetyl tubulin as substrate assessed as Ac-tubulin accumulation in cytosol after 6 hrs by immunofluorescence assay.
Series [5] addresses T2, Protein deacetylase HDAC6 (Homo sapiens) (UniProt Q9UBN7).
T2 sequence (whole entry): T1 sequence (Q9UBN7 whole entry)
The series can be described thus: Inhibition of HDAC6 in human HeLa cells using acetyl tubulin as substrate assessed as Ac-Lys accumulation in nuclear histones at 20 uM after 24 hrs by immunofluorescence assay relative to control.

In brackets after ≈: the same amount, converted by molar mass.

For the compound `CC(C)(C)C(=O)N1CCc2ccc(C(=O)NO)cc2CC1`, the values for the Ratio IC50 (in series [1]; in the series listed under Homo sapiens) were 340 and 40, respectively. Also, the IC50 in series [2] stood at 120 nM; in series [4], 580 nM. For the same compound, in series [3], the solubility kinetic is greater than 200 µM. Also, the inhibition in series [5] was less than 20%.

Regarding `O=C(NO)c1cc2c(s1)CN(C(=O)C1CCCCC1)CC2`, the Ratio IC50 in series [1] came out at 50. The half-inhibitory concentration (IC50) in series [2] came out at 20 nM; in series [4], 50 nM. Also, in series [3], the solubility kinetic was greater than 200 µM. Moreover, the inhibition in series [5] was less than 20%.

Consider `Cn1cccc1C(=O)N1CCc2cc(C(=O)NO)sc2C1`, for which the Ratio IC50 in series [1] turned out to be 14. In addition, the IC50 amounted to 28 nM in series [2] and 5 nM in series [4]. Moreover, the solubility kinetic in series [3] was greater than 200 µM. Moreover, the inhibition in series [5] was less than 20%.

For the compound `CC(C)(C)C(=O)NCc1ccc(C(=O)NO)cc1`, the Ratio IC50 in series [1] turned out to be 200; in the series filed under Homo sapiens, 40. Moreover, the IC50 in series [2] is 79 nM. The solubility kinetic in series [3] is greater than 200 µM.

Consider `O=C(NO)c1ccc(CNC(=O)C2CCCCC2)cc1`, for which the Ratio IC50 in series [1] came out at 84; in the series listed under Homo sapiens it was 40. Besides, the concentration for half-maximal inhibition (IC50) in series [2] stood at 76 nM. The solubility kinetic in series [3] is greater than 200 µM.

Turning to `O=C(NO)c1cc2c(s1)CCN(C(=O)C1CCCCC1)C2`, the Ratio IC50 in series [1] worked out at 47; in the series filed under Homo sapiens, 40. In addition, the IC50 stood at 36 nM in series [2] and 162 nM in series [4]. Further, the solubility kinetic in series [3] is greater than 200 µM. Besides, in series [5], the inhibition was less than 20%.

`CC(C)(C)C(=O)N1CCCc2cc(C(=O)NO)ccc2C1`: the figures for the Ratio IC50 (in series [1]; in the series filed under Homo sapiens) were greater than 200 and 40, respectively. The concentration for half-maximal inhibition (IC50) was 490 nM in series [2] and 3680 nM in series [4]. The solubility kinetic in series [3] was greater than 200 µM. Besides, the inhibition in series [5] was less than 20%.

Regarding `O=C(NO)c1ccc2c(c1)CCN(C(=O)c1ccc(-c3ccccc3)cc1)CC2`, the Ratio IC50 came out at 340 in series [1] and 40 in the series listed under Homo sapiens. Moreover, the IC50 worked out at 59 nM in series [2] and 2600 nM in series [4]. Also, the solubility kinetic in series [3] is greater than 200 µM. In addition, in series [5], the inhibition was less than 20%.

Turning to `Cn1cccc1C(=O)NCc1ccc(C(=O)NO)s1`, the Ratio IC50 was found to be 202 in series [1] and 40 in the series listed under Homo sapiens. Also, the 50% inhibitory concentration (IC50) in series [2] is 19 nM. Moreover, the solubility kinetic in series [3] was greater than 200 µM.

On to `O=C(NO)c1ccc2c(c1)CCN(C(=O)C1CCCCCC1)C2`, for which the Ratio IC50 in series [1] amounted to 650. In addition, the IC50 in series [2] is 54 nM; in series [4], 340 nM. Besides, in series [3], the solubility kinetic is greater than 200 µM. Moreover, the inhibition in series [5] was less than 20%.

Turning to `Cn1cccc1C(=O)NCc1cnc(C(=O)NO)s1`, the Ratio IC50 in series [1] worked out at 8. In series [2], the half-inhibitory concentration (IC50) was determined as 12000 nM. Moreover, the solubility kinetic in series [3] was greater than 200 µM.

Consider `Cn1cccc1C(=O)N1CCc2sc(C(=O)NO)cc2C1`, for which the Ratio IC50 in series [1] was found to be 30. Moreover, the IC50 was determined as 24 nM in series [2] and 18 nM in series [4]. For the same compound, the solubility kinetic in series [3] is greater than 200 µM. In series [5], the inhibition is less than 20%.

Take `O=C(NO)c1ccc2c(c1)CCCN(C(=O)c1ccc(-c3ccccc3)cc1)C2`: the Ratio IC50 in series [1] was 60; in the series filed under Homo sapiens it was 40. Besides, the results for the 50% inhibitory concentration (IC50) in series [2] and in series [4] were 120 nM and 3090 nM, respectively. Moreover, the solubility kinetic in series [3] was greater than 200 µM. For the same compound, the inhibition in series [5] was less than 20%.

Regarding `CC(C)(C)C(=O)N1CCc2cc(C(=O)NO)sc2C1`, the Ratio IC50 worked out at 71 in series [1] and 40 in the series listed under Homo sapiens. In addition, the half-maximal inhibitory concentration (IC50) in series [2] is 35 nM; in series [4], 158 nM. Further, the solubility kinetic in series [3] was greater than 200 µM. The inhibition in series [5] is less than 20%.

With `O=C(NO)c1ccc2c(c1)CCCN(C(=O)C1CCCCCC1)C2`, the values for the Ratio IC50 (in series [1]; in the series listed under Homo sapiens) were greater than 200 and 40, respectively. Further, the IC50 in series [2] turned out to be 340 nM; in series [4], 2900 nM. Besides, the solubility kinetic in series [3] was greater than 200 µM. The inhibition in series [5] is less than 20%.

In the case of `O=C(NO)c1ccc2c(c1)CCN(C(=O)C1CCCCC1)C2`, the Ratio IC50 in series [1] worked out at 730. For the same compound, the concentration for half-maximal inhibition (IC50) amounted to 50 nM in series [2] and 540 nM in series [4]. In series [3], the solubility kinetic was greater than 200 µM. Further, in series [5], the inhibition is less than 20%.

With `O=C(NO)c1ccc2c(c1)CCN(C(=O)C1CCCCCC1)CC2`, the Ratio IC50 in series [1] amounted to 340; in the series listed under Homo sapiens, 40. Also, the IC50 in series [2] is 120 nM; in series [4] it was 2000 nM. The solubility kinetic in series [3] is greater than 200 µM. Besides, the inhibition in series [5] was less than 20%.

Turning to `Cn1cccc1C(=O)NCc1ncc(C(=O)NO)s1`, the Ratio IC50 in series [1] came out at 123; in the series listed under Homo sapiens, 40. In addition, the IC50 in series [2] was 52 nM. For the same compound, the solubility kinetic in series [3] is greater than 200 µM.

Consider `Cn1cccc1C(=O)N1CCc2ccc(C(=O)NO)cc2CC1`, for which the Ratio IC50 in series [1] amounted to 480; in the series filed under Homo sapiens, 40. Moreover, the half-inhibitory concentration (IC50) in series [2] amounted to 130 nM; in series [4], 1510 nM. Moreover, in series [3], the solubility kinetic is greater than 200 µM. Further, the inhibition in series [5] is less than 20%.

With `CC(C)(C)C(=O)N1CCc2sc(C(=O)NO)cc2C1`, the Ratio IC50 in series [1] was 64; in the series filed under Homo sapiens it was 40. Moreover, the IC50 came out at 47 nM in series [2] and 177 nM in series [4]. In addition, in series [3], the solubility kinetic is greater than 200 µM. Moreover, the inhibition in series [5] is less than 20%.

In the case of `O=C(NO)c1ccc2c(c1)CCN(S(=O)(=O)c1ccc(C(F)(F)F)cc1)C2`, the Ratio IC50 in series [1] was 610. Moreover, the results for the 50% inhibitory concentration (IC50) in series [2] and in series [4] were 60 nM and 1300 nM, respectively. For the same compound, the solubility kinetic in series [3] was 25 µM (≈ 10 µg/mL). Also, in series [5], the inhibition was less than 20%.

As a reminder, the IC50 is the concentration needed to halve the response being measured. As a reminder, the inhibition is how much of the control response was suppressed.

Values taken from ChEMBL document CHEMBL2429834, “Potent histone deacetylase inhibitors derived from 4-(aminomethyl)-N-hydroxybenzamide with high selectivity for the HDAC6 isoform” (J Med Chem, 2013).
